Screening data: PubChem BioAssay, Johns Hopkins Ion Channel Center
Only some compounds are listed: those with a hit (about 2.3% of all), similar ones and a draw of the others.
TRPC4 potent: allosteric potentiators of mouse TRPC4 channel; Q9QUQ5; HEK293 TRPC4beta/mu-opioid, DAMGO EC20, Fluo-4 Ca2+ flux; active compounds read high; B-score at 10 µM; actives 0.42% (n = 310,000); AID 2227;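 active = B-score of calcium response area above 5 SD of library B-scores, with initial fluorescence ratio within 5 SD of library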
TRPC4 act: opens the mouse TRPC4 cation channel; HEK293 TRPC4beta/mu-opioid, Fluo4 calcium fluorescence; active compounds read high; actives 0.49% (n = 310,000); AID 2237; Q9QUQ5; B-score at 10 µM;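 active = B-score above 5 SD of library B-scores, and initial fluorescence ratio not above library mean plus 5 SD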;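 also: positive B-score marks a calcium rise read as TRPC4 activation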
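system = HEK293 cells stably co-expressing mouse TRPC4beta and mu-opioid receptor | schedule = Fluo4 dye loading 45 min at room temperature, 110 s recording | measure = B-scored integrated calcium fluorescence ratio | signal = Fluo4 calcium-sensitive dye fluorescence, kinetic, 1 Hz baseline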
TRPC6 inhibitor: inhibitors of mouse TRPC6 channel; HEK293-TRPC6, membrane potential dye, ACh-evoked depolarization; active compounds read low; B-score at 10 µM; actives 1.1% (n = 310,000);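 active = B-score under library mean minus 3 SD, initial fluorescence not abnormally high, positive integrated signal ratio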;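 also: B-score derived from integrated fluorescence ratio over the kinetic read; more negative B-score means stronger inhibition of depolarization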
Target sequence (Q61143 whole entry, looked up): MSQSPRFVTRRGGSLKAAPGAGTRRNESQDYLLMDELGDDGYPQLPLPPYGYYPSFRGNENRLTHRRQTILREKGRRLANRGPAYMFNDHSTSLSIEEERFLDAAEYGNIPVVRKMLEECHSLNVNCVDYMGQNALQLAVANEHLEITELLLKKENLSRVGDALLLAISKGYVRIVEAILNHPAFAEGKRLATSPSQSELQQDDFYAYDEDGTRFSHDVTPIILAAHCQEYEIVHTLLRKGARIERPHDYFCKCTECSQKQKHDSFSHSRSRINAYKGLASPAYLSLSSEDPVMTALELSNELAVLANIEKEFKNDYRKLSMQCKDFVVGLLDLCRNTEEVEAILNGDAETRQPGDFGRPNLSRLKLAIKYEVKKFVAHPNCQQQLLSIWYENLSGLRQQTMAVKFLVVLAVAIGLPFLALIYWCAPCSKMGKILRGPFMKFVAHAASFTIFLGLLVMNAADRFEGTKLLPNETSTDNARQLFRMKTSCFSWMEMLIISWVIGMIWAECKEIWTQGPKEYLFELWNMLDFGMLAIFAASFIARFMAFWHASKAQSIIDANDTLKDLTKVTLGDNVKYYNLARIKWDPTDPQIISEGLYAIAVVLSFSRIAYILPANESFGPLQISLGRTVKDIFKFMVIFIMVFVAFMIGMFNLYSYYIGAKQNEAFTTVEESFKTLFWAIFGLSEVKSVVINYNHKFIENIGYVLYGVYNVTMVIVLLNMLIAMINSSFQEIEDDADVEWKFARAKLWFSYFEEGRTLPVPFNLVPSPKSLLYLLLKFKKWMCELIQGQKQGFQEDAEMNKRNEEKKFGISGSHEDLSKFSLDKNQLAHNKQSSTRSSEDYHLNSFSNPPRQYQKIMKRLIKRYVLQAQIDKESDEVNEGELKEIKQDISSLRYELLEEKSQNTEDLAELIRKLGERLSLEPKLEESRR
TRPC4 block: TRPC4 (mouse) channel inhibition | Q9QUQ5 | HEK293 TRPC4beta/mu-opioid, DAMGO-evoked Fluo4 calcium flux; active compounds read low | B-score at 10 µM | actives 0.39% (n = 300,000) | AID 2247;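 active = B-score over 3 SD under the library average, no early fluorescence shift, positive overall ratio signal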
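material = TRPC4beta/mu-opioid receptor HEK293 cell line | probe or stimulus = sequential submaximal and maximal DAMGO stimulation | compound dosing = one concentration per compound | measured by = Fluo4 Ca2+ flux fluorescence | evaluation = integrated fluorescence ratio relative to baseline, converted to per-well B score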
TRPC6 activator: activators of mouse TRPC6 channel; actives 0.13% (n = 310,000); AID 2550; HEK293-TRPC6 membrane potential dye fluorescence; active compounds read high; Q61143; B-score at 10 µM;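 active = B-score of the integrated fluorescence ratio above library mean plus 3 SD, and starting fluorescence ratio within library mean plus 5 SD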;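 also: higher score means more depolarization so channel activation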
TRPC4 sel inh 2: second check of whether TRPC6 inhibitors also affect mouse TRPC4; HEK293 TRPC4/MOR, membrane potential dye fluorescence; channel activated by saturating DAMGO dose; actives 42% (n = 920); shares compounds with TRPC6 inhibitor; inhibition, % at 10 µM; AID 2776;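 active = compounds whose fluorescence signal differed from control wells by over 3 SD, either direction, in both duplicate plates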
TRPC4 spec: tests whether TRPC6 inhibitors also affect mouse TRPC4. shares compounds with TRPC6 inhibitor. HEK293 TRPC4/mu-opioid, membrane potential fluorescence. activity change, negative = inhibition, % at 10 µM. actives 61% (n = 920);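 active = rise or fall in signal beyond 3 SD of buffer-only wells in both replicate plates, either sign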;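 also: integrated kinetic ratio of fluorescence range over baseline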
HEK293 MPD ctr 2-1: second counter-screen for TRPC6 inhibitors: parental HEK293 cells; shares compounds with TRPC6 inhibitor; parental HEK293 membrane potential dye fluorescence; maximal acetylcholine challenge after compound addition; signal change vs control, % at 10 µM; actives 31% (n = 920); AID 2779;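 active = membrane potential signal moving either way by over 3 SD of the maximum-effect control, in both duplicate plates, meaning non-specific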
HEK293 MPD ctr-1: checks TRPC6 inhibitor effects in parental HEK293 cells | shares compounds with TRPC6 inhibitor | parental HEK293 membrane potential dye fluorescence | membrane potential signal change, % at 10 µM | actives 60% (n = 920);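 active = membrane potential signal shifting up or down by more than 3 SD of buffer-only wells, on both duplicate plates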
HEK293 MPD ctr-2: checks TRPC6 modulator effects in parental HEK293 cells; shares compounds with TRPC6 inhibitor; membrane potential dye fluorescence; membrane potential signal change, % at 10 µM; actives 51% (n = 2,400); AID 488924;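 active = membrane potential signal moves up or down beyond 5 SD from buffer-only wells, on both duplicate plates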
HEK293 MPD ctr 2-2: parental HEK293 nonspecific activity of TRPC6 modulators, second screen | shares compounds with TRPC6 inhibitor | membrane potential dye fluorescence; after compound, maximal acetylcholine stimulation | inhibition, % at 10 µM | actives 14% (n = 2,400) | AID 488926;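 active = membrane potential signal drops by more than 5 SD from the mean control signal, in both duplicate plates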
TRPC4/MOR mod: selectivity of TRPC6 modulators against mouse TRPC4. shares compounds with TRPC6 inhibitor. HEK293 TRPC4/mu-opioid, membrane potential fluorescence. percent change from control (negative = decrease, positive = increase), % at 10 µM. actives 69% (n = 2,400). AID 488927;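 active = membrane potential signal moved up or down beyond 5 SD of buffer control wells, in both duplicate plates, actives on both sides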
TRPC4 ctr inh 2: second check of whether TRPC6 modulators also affect mouse TRPC4; AID 488928; actives 55% (n = 2,400); inhibition, % at 10 µM; HEK293 TRPC4/mu-opioid, membrane potential dye fluorescence; stimulated with maximal-effect DAMGO; shares compounds with TRPC6 inhibitor;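 active = drop in membrane potential signal beyond 5 SD of the control wells in both duplicate plates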;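 also: TRPC4 counter screen for TRPC6 hits run under conditions tuned for TRPC6 not TRPC4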
TRPC6 block conf: mouse TRPC6 inhibitor confirmation; AID 488960; actives 43% (n = 3,300); HEK293-TRPC6, membrane potential dye, ACh-evoked depolarization; inhibition, % at 10 µM; shares compounds with TRPC6 inhibitor;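 active = fluorescence ratio falls more than 5 SD below the full-stimulation control mean, in both duplicate runs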;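 also: integrated fluorescence ratio of peak minus minimum over baseline after agonist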
TRPC6 act conf: mouse TRPC6 activator confirmation. actives 11% (n = 2,800). activation, % at 10 µM. HEK293-TRPC6 membrane potential dye fluorescence, FDSS. AID 488961. shares compounds with TRPC6 inhibitor;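 active = ratio signal rise beyond 5 SD above unstimulated control wells' mean, seen in both duplicate runs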
A number is an active result; n = inactive; x = no result given; + = active, no number.

SMILES	TRPC4 potent	TRPC4 act	TRPC6 inhibitor	TRPC4 block	TRPC6 activator	HEK293 MPD ctr-2	HEK293 MPD ctr 2-2	TRPC4/MOR mod	TRPC4 ctr inh 2	TRPC6 block conf	TRPC6 act conf	others
OC12CCCCC1C(c1ccc3c(c1)OCO3)N(Cc1cccc(F)c1)CC2 (centres undefined)	n	n	n	n	n	x	x	x	x	x	x
CC1CCCN(S(=O)(=O)c2ccc(NC(=O)CNC3CCCC3)cc2)C1 (centres undefined)	n	n	-6.71	n	n	x	x	x	x	n	n	TRPC4 sel inh 2=54.0%;TRPC4 spec=n;HEK293 MPD ctr 2-1=n;HEK293 MPD ctr-1=3.2%
CCOC(=O)c1c(CNc2ccncc2)n(C)c2cc(Br)c(O)cc12	n	n	-8.3	n	n	x	x	x	x	60%	n	TRPC4 sel inh 2=70%;TRPC4 spec=-27%;HEK293 MPD ctr 2-1=-46%;HEK293 MPD ctr-1=-370%
Cc1ccc(C)c(OCc2cc(C(=O)NC3CCOC(C)(C)C3)no2)c1 (centres undefined)	n	n	n	n	n	x	x	x	x	x	x
CCN(CC)S(=O)(=O)c1ccc(C)c(NS(=O)(=O)c2cc(/C=C/C(=O)O)cc(OC)c2OC)c1	n	n	n	n	n	x	x	x	x	x	x
c1csc(Cc2nc3ccccc3[nH]2)c1	n	n	-13.6	n	n	n	n	n	n	n	n
CCOc1ccc(-c2c(C)n([O-])c3c([n+]2=O)CCCCC3)cc1	n	n	n	n	n	x	x	x	x	x	x
CSCCC(=O)N1CCC(n2nccc2NC(=O)CCCc2ccccc2)CC1	n	n	n	n	n	x	x	x	x	x	x
Cc1ccccc1/C=N/Nc1nc2ccccc2[nH]1	n	n	n	n	n	x	x	x	x	x	x
COc1ccc(C(CCNCc2ccc(OC(C)C)cc2)C(C)C)cc1 (centres undefined)	n	n	n	n	n	x	x	x	x	x	x
CCc1nc2ccc(C)cc2c(C(=O)NC2CCCCC2C)c1C (centres undefined)	n	n	n	n	14	426%	n	102%	31%	n	148%
Cc1ccc(N/C(N)=N/c2nc(C)cc(N3CCCCC3)n2)c(C)c1	n	n	-8.95	n	n	339.0%	n	74.5%	66.0%	82.5%	x
COc1ccccc1CNc1ncc(-c2ccc(F)cc2)n1C	n	n	n	n	n	x	x	x	x	x	x
Cc1ccc(C(=O)O)cc1NC(=S)NC(=O)c1ccc(COc2ccccc2)cc1	n	n	n	n	n	x	x	x	x	x	x
Cc1ccccc1CN(C)C(=O)CNC(=O)c1ccc2ccccc2c1	n	n	n	n	n	x	x	x	x	x	x
COc1cc2c(cc1OC)C(c1ccc(Cl)cc1)=NCC2	n	n	-6.2	n	n	-275%	n	-40%	52%	44%	n
Cn1c(-c2ccc(F)cc2)cnc1NCc1cc2c(cc1[N+](=O)[O-])OCO2	n	n	-6.2	n	n	n	n	-16%	76%	72%	n
Cc1cc(C)cc(N(C(=O)c2csnn2)C(C(=O)NC(C)(C)C)c2cccnc2)c1 (centres undefined)	n	n	n	n	n	x	x	x	x	x	x
COc1cc(OC)cc(C(=O)N2CCC(n3c(C)nc4cc(F)ccc43)CC2)c1	n	n	n	n	20	n	n	n	n	x	163%
CN(CC(=O)Nc1ccc(Cl)c(C(F)(F)F)c1)C(=O)Cc1c[nH]c2ccccc12	n	n	-5.74	n	n	n	n	-11.0%	48.5%	57.5%	n
COc1ccc(OC)c2c(C)cc(N3CCCN(C)CC3)nc12	n	n	-10.6	n	n	-246.5%	74.5%	-40.0%	69.0%	67.5%	n
CCOC(=O)c1cccc(NC(=O)CC2Oc3ccccc3NC2=O)c1 (centres undefined)	n	n	-6.03	n	n	n	n	n	n	n	n
C=CCN(C(=O)CCC(=O)Nc1cc(C)on1)C(C(=O)NC1CCCC1)c1ccc(C)cc1 (centres undefined)	n	n	n	n	n	x	x	x	x	x	x
Cc1ccc(C)c(C(=O)OCC(=O)N(C)c2ccccc2)c1	n	n	n	n	n	x	x	x	x	x	x
NS(=O)(=O)c1ccc(CCNC(=O)C(=O)c2cn(CC(=O)N3CCOCC3)c3ccccc23)cc1	n	n	n	n	n	x	x	x	x	x	x
SMILES	TRPC4 potent	TRPC4 act	TRPC6 inhibitor	TRPC4 block	TRPC6 activator	HEK293 MPD ctr-2	HEK293 MPD ctr 2-2	TRPC4/MOR mod	TRPC4 ctr inh 2	TRPC6 block conf	TRPC6 act conf	others
CCCCCCCc1nc2sc3c(c2c(=O)n1N)CC(C)(C)OC3	n	n	n	n	n	x	x	x	x	x	x
CC(=O)Oc1cc2c3c(c1)/C(=C1/SC(=S)NC1=O)C(=O)N3C(C)(C)C=C2C	n	n	-5.7	n	n	-112%	n	-28%	83%	58%	n
CCOC(=O)c1c(NC(=O)CSc2ncn[nH]2)sc(C(C)=O)c1C	n	n	n	n	n	x	x	x	x	x	x
N#Cc1c(NCCN)nc(-c2ccco2)c2c1CCCC2	n	n	-8.56	n	n	-258.5%	89.0%	-46.0%	75.0%	76.5%	n
COC(=O)c1ccccc1NC(=O)CN1CCN(Cc2ccccc2)CC1	n	n	n	n	15	384%	n	60%	40%	n	142%
COc1cc2ccccc2cc1C(=O)OCC(=O)N(CC(C)C)c1c(N)n(Cc2ccccc2)c(=O)[nH]c1=O	n	n	n	n	n	x	x	x	x	x	x
CC1=NN(c2ccc(C(=O)OC(C)C)cc2)C(=O)/C1=C\C=C\c1ccco1	n	n	-6.3	n	n	n	n	n	45%	n	n
CCN1C(=S)SC(=O)C1=C1C=C(C)N(CCO)C(C)=C1	n	47	n	n	40.3	812.5%	159.0%	134.0%	n	x	458.5%
COC(CNc1nc(SC)nc2sc3c(c12)CCN(C)C3)OC	n	n	n	n	n	x	x	x	x	x	x
